Experimental data of several laboratories.
Compare with care: the assays were run in different laboratories. In brackets after ≈: the same amount, converted by molar mass.
Organism: Escherichia coli

Compound | assay | test system | quantity | result
COC(=O)c1cc(-c2cccc(NC(=S)Nc3ccc(Cl)cc3)c2)on1 | microbial growth, broth dilution | ATCC25922 | MIC | > 64 µg/mL
O=C(N/N=C/c1ccc([N+](=O)[O-])o1)c1ccc(O)cc1 | microbial growth | – | MIC90 | 31.2 µg/mL (≈ 114 µM)
Cc1c(NN=C(C#N)C2=NC(=O)CS2)c(=O)n(-c2ccccc2)n1C | microbial killing, broth dilution | – | MBC | 0.25 µg/mL (≈ 0.705 µM)
COC(=O)c1cc(-c2ccc(NC(=O)Nc3ccc(Cl)c(Cl)c3)cc2)on1 | microbial growth, broth dilution | ATCC25922 | MIC | > 64 µg/mL
CC(C)C(C)CCCCCCCCCCCc1cc(O)cc(O)c1 (stereo not shown) | microbial growth | – | IC50 | 50.2 µM
COC(=O)c1cc(-c2cccc(NC(=O)Nc3ccc(F)cc3F)c2)on1 | microbial growth, broth dilution | ATCC25922 | MIC | > 64 µg/mL
CCCCCCCCCCCC(=O)OC[C@H]1O[C@@H](n2cc(C)c(=O)[nH]c2=O)C[C@@H]1O | microbial killing, broth dilution | – | MBC | 16 µg/mL (≈ 37.7 µM)
CCC(CCCCCCCCCCc1cc(O)cc(O)c1)C(C)C (stereo not shown) | microbial growth | – | IC50 | 34.3 µM
O=C(Nc1cccc(-c2cc(C(=O)O)no2)c1)Nc1ccc(Cl)c(Cl)c1 | microbial growth, broth dilution | ATCC25922 | MIC | > 64 µg/mL
CC(C)CCCCCCCCCCCCCCc1cc(O)cc(O)c1 | microbial growth | – | IC50 | 47.3 µM
O=C(N[C@H](CO)[C@H](O)c1ccc([N+](=O)[O-])cc1)C(Cl)Cl | microbial growth | – | MIC90 | 15.6 µg/mL (≈ 48.3 µM)
Cc1cc(/C=C2\Sc3ccccc3N2CCCN2CCC(C)CC2)c2ccccc2[n+]1C.[I-] | microbial growth, broth dilution | ATCCBAA2469 | MIC | 1 µg/mL
O=C(Sc1cccccc1=O)c1ccccc1 | microbial growth, broth dilution | ATCC35218 | MIC80 | 19.8 µM (≈ 4.8 µg/mL)
